Values after ≈ are worked out from the molar mass of the structure shown.
Species on record: Oryctolagus cuniculus
Assay: In vitro inhibition of iron-dependent peroxidation of rabbit brain vesicular membrane lipids
Format: functional
Settings: not given
Procedure, shortened: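 Rabbit brain homogenized 10% w/v in 25 mM Tris-HCl with 0.15 M KCl, pH 7.5, spun 10000g for 15 min. The supernatant was given the agent in DMSO and incubated with ADP (220 μM) and FeCl3 (2 μM) at 37 °C for 1 h; the control was not incubated. TBARS read at 532 nm as MDA against a standard curve. Reported as MIC, the minimum tested concentration giving ≥50% inhibition.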

MIC [µM] | SMILES
0.26 | CN(C)CCOc1ccc2c(c1)Nc1ccccc1S2.CS(=O)(=O)O
0.093 | CN(C)CCOc1ccc2c(c1)Nc1ccccc1S2.Cl

Same assay, conditions: Oryctolagus cuniculus; read-out: MIC

SMILES | MIC [µM]
NCCOc1ccc2c(c1)Nc1ccccc1S2 | 0.18 (≈ 0.0465 µg/mL)
CN(C)CCOc1ccc2c(c1)N(C)c1ccccc1S2 | 21 (≈ 6.31 µg/mL)
OCCN1CCN(CCOc2ccc3c(c2)Nc2ccccc2S3)CC1 | 0.068 (≈ 0.0253 µg/mL)
CN(C)CCOc1ccc2c(c1)Sc1ccccc1N2 | 0.056 (≈ 0.016 µg/mL)
OCCN1CCN(CCCc2ccc3c(c2)Nc2ccccc2S3)CC1 | 0.17 (≈ 0.0628 µg/mL)
CN(C)CCCOc1ccc2c(c1)Sc1ccccc1N2 | 0.089 (≈ 0.0267 µg/mL)
CN(C)CCCN1c2ccccc2Sc2ccc(Cl)cc21 [CHLORPROMAZINE] | 10 (≈ 3.19 µg/mL)
c1ccc2c(c1)Nc1ccccc1S2 [PHENOTHIAZINE] | 0.15 (≈ 0.0299 µg/mL)

Results, then the molecule that gave them:

MIC [µM] | SMILES
0.14 (≈ 0.0421 µg/mL) | CN(C)CCCOc1ccc2c(c1)Nc1ccccc1S2
2.5 (≈ 0.894 µg/mL) | CN(C)CCOc1ccc2c(c1C(=O)N(C)C)Nc1ccccc1S2
2.6 (≈ 0.893 µg/mL) | COc1ccc2c(c1C(=O)NCCN(C)C)Nc1ccccc1S2

From ChEMBL document CHEMBL1125377, “Phenothiazines as lipid peroxidation inhibitors and cytoprotective agents” (1992)
